According to article PMC3925341 (Journal of medicinal chemistry, 2013):
Entries after “also recorded” stand apart in the source; their conditions may differ.

Key:
(CUG)12·MBNL1 = experiment: SPR-based inhibition of the MBNL1·; type: biochemical; details: relative to monomeric ligand 2
Procedure, shortened: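 Biotinylated (CUG)12 was immobilized on a streptavidin SPR chip, with Tween-20 and excess competitor tRNA, in 1X PBS. The chip was preincubated with test compound to steady-state RU over 150 s. MBNL1 (0.65 μM) was then injected with compound held at the same concentration. Maximum RU at 150 s was converted to % (CUG)12 bound, normalized to no compound, and fitted dose-response for apparent IC50. Normalized IC50 = IC50 divided by the number of binding modules. Bivalent effect = normalized IC50 of monomer reference divided by that of dimer. Three experiments.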

[1] = system: CUG^exp foci in DM1 cell model (HeLa cells transfected with DMPK-CTG960); experiment: FISH study of; type: cell-based; details: 36 h
(CUG)12 = experiment: Optical melting; type: binding; details: 11 versus 7, same number of linker atoms
TAMRA-(CUG)6 = experiment: Steady state fluorescence titration of 5'-TAMRA-; type: binding; details: for fold decrease in KD compared to 2 (fold greater affinity to (CUG)6): relative to monomeric ligand 2; for KD: TAMRA-(CUG)6, 1X PBS
Procedure, shortened: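 TAMRA-(CUG)6 was titrated with increasing test compound in 1X PBS, with excitation at 560 nm and emission at 590 nm. Normalized fluorescence intensities were fitted to a binding equation with Fmax and F0 to give KD. Mean ± s.d. of three independent experiments.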

HeLa cells = experiment: Sulforhodamine B cytotoxicity assay; type: cell-based; details: concentrations up to 75 μM, 24 h
CUG repeat = details: cited from earlier work
[2] = system: DM1 cell model (HeLa cells); details: cited from earlier work
[3] = system: DM1 cell model (HeLa cells); experiment: Cellular and nuclear penetration by acridine fluorescence; type: cell-based; details: monitored by inherent acridine fluorescence
Procedure, shortened: (§1)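 Live-cell time-lapse confocal imaging of HeLa cells co-transfected with a DMPK-CTG960 minigene plasmid and a GFP-MBNL1 plasmid. Test compound at 50 μM final. Images were taken just before addition and at 3, 6 and 10 h. Cells were relocated on a gridded dish by DIC. Compound uptake was followed by its acridine fluorescence, and foci by GFP-MBNL1. Untreated cells served as control. Z-stacks of 1 μm slices were taken at 10 h.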

[4] = Solubility in buffer / water
[5] = system: MBNL1 foci in live DM1 cell model (HeLa cells, DMPK-CTG960 and GFP-MBNL1); experiment: Time-lapse confocal microscopy of MBNL1 foci in live DM1 model cells; type: cell-based; details: 50 μM, over 10 h
Procedure, shortened: as §1

[6] = 20, 35 and 50 μM (any concentration)

SMILES: Nc1nc(N)nc(NCCCCNc2c3ccccc3nc3ccc(C(=O)NCCOCCOCCOCCOCCOCCNC(=O)c4ccc5nc6ccccc6c(NCCCCNc6nc(N)nc(N)n6)c5c4)cc23)n1 [Ligand 13]
- bivalent effect (ratio of normalized IC50 of 2 to that of the dimeric ligand) ((CUG)12·MBNL1): 3

SMILES: NCCCNCCCCNCCCN [spermine, Spermine, reference compound]
- (CUG)960 foci dispersion [1, 6]: no significant foci dispersion

SMILES: Nc1nc(N)nc(NCCCCNc2c3ccccc3nc3c(C(=O)NCCNCCNCCNC(=O)c4cccc5c(NCCCCNc6nc(N)nc(N)n6)c6ccccc6nc45)cccc23)n1 [Ligand 11]
- fold higher ΔTm value than 7 ((CUG)12): > 3 fold
- fold decrease in KD compared to 2 (fold greater affinity to (CUG)6) (TAMRA-(CUG)6): 14 fold
- bivalent effect (ratio of normalized IC50 of 2 to that of the dimeric ligand) ((CUG)12·MBNL1): 29
- (CUG)960 foci dispersion [1, 6]: no significant foci dispersion

SMILES: Nc1nc(N)nc(NCCCCNc2c3ccccc3nc3ccc(C(=O)NCCOCCOCCNC(=O)c4ccc5nc6ccccc6c(NCCCCNc6nc(N)nc(N)n6)c5c4)cc23)n1 [Ligand 7]
- KD (TAMRA-(CUG)6): close to the monomeric ligand 2
- bivalent effect (ratio of normalized IC50 of 2 to that of the dimeric ligand) ((CUG)12·MBNL1): 8

SMILES: CNC(=O)c1ccc2nc3ccccc3c(NCCCCNc3nc(N)nc(N)n3)c2c1 [Ligand 2]
- (CUG)960 foci dispersion [1, 6]: no significant foci dispersion
- cytotoxicity (HeLa cells): less than 20%

SMILES: Nc1nc(N)nc(NCCCCNc2c3ccccc3nc3c(C(=O)NCCOCCOCCOCCOCCOCCNC(=O)c4cccc5c(NCCCCNc6nc(N)nc(N)n6)c6ccccc6nc45)cccc23)n1 [Ligand 8]
- bivalent effect (ratio of normalized IC50 of 2 to that of the dimeric ligand) ((CUG)12·MBNL1): 4

SMILES: Nc1nc(N)nc(NCCCCNc2c3ccccc3nc3ccc(C(=O)NCCCOCCOCCOCCCNC(=O)c4ccc5nc6ccccc6c(NCCCCNc6nc(N)nc(N)n6)c5c4)cc23)n1 [Ligand 12]
- KD (TAMRA-(CUG)6): close to the monomeric ligand 2
- bivalent effect (ratio of normalized IC50 of 2 to that of the dimeric ligand) ((CUG)12·MBNL1): 5

SMILES: COc1ccc2nc3cc(Cl)ccc3c(NCCCCNc3nc(N)nc(N)n3)c2c1 [Ligand 1]
- selectivity for CUG repeat relative to a random duplex (CUG repeat): over 50 fold
- cell permeability [2]: poor cell permeability

SMILES: Nc1nc(N)nc(NCCCCNc2c3ccccc3nc3ccc(C(=O)NCCCNCCCCCCCCNCCCNC(=O)c4ccc5nc6ccccc6c(NCCCCNc6nc(N)nc(N)n6)c5c4)cc23)n1 [Ligand 5]
- cellular and nuclear penetration [3]: cell-permeable and nucleus-permeable
- (CUG)960 foci dispersion [1, 6]: no significant foci dispersion
- Solubility in the buffer used for optical melting (Solution) ([4]; N.S. = not sufficiently soluble): not fully soluble

SMILES: Nc1nc(N)nc(NCCCCNc2c3ccccc3nc3c(C(=O)NCCNCCNCCNCCNC(=O)c4cccc5c(NCCCCNc6nc(N)nc(N)n6)c6ccccc6nc45)cccc23)n1 [Ligand 10]
- fold decrease in KD compared to 2 (fold greater affinity to (CUG)6) (TAMRA-(CUG)6): 17 fold
- bivalent effect (ratio of normalized IC50 of 2 to that of the dimeric ligand) ((CUG)12·MBNL1): 24

SMILES: Nc1nc(N)nc(NCCCCNc2c3ccccc3nc3c(C(=O)NCCCNCCCNCCCNC(=O)c4cccc5c(NCCCCNc6nc(N)nc(N)n6)c6ccccc6nc45)cccc23)n1 [Ligand 9]
- cellular and nuclear penetration [3]: both cell- and nucleus-permeable; also recorded: penetrate the cellular and nuclear membrane
- fold tighter binder than 10 (TAMRA-(CUG)6; 9 versus 10): 10 fold
- fold decrease in KD compared to 2 (fold greater affinity to (CUG)6) (TAMRA-(CUG)6): 206 fold
- MBNL1 foci dispersion in live cells [5]: almost complete dispersion; also recorded: gradually dispersing over time; also recorded: almost all the foci are dispersed; also recorded: gradual MBNL1 foci dispersion
- bivalent effect (ratio of normalized IC50 of 2 to that of the dimeric ligand) ((CUG)12·MBNL1): 133
- fold greater inhibition potency than 2 in inhibiting formation of the (CUG)12·MBNL1 complex ((CUG)12·MBNL1): 266 fold
- (CUG)960 foci dispersion ([1]; 20 μM, p-value < 0.009): partial foci dispersion
- (CUG)960 foci dispersion ([1]; 35 μM, p-value < 0.009): partial foci dispersion
- (CUG)960 foci dispersion ([1]; 50 μM): full foci dispersion
- Aqueous solubility [4]: aqueous-soluble
- cytotoxicity (HeLa cells): less than 20%
